This is an account of results in ChEMBL document CHEMBL1649105, “Development of Selective LH Receptor Agonists by Heterodimerization with a FSH Receptor Antagonist” (ACS Med Chem Lett, 2011).

The structures appear in SMILES notation. The source made the active and inactive calls. No cut-off for these calls is given here.

In assay [1] the target is T1, Lutropin-choriogonadotropic hormone receptor (Homo sapiens, UniProt P22888). Nature of the assay: Antagonist activity at human LH receptor expressed in CHO-K1 cells assessed as inhibition of LH-induced luciferase activity by CRE-driven luciferase reporter gene assay. In kind it is functional, cell-based. For orientation: Reporter assays use an easily measured gene product as a stand-in for the process of interest.

Assay [2] deals with T2, Follicle-stimulating hormone receptor (Homo sapiens) (UniProt P23945).
T2 sequence (whole entry): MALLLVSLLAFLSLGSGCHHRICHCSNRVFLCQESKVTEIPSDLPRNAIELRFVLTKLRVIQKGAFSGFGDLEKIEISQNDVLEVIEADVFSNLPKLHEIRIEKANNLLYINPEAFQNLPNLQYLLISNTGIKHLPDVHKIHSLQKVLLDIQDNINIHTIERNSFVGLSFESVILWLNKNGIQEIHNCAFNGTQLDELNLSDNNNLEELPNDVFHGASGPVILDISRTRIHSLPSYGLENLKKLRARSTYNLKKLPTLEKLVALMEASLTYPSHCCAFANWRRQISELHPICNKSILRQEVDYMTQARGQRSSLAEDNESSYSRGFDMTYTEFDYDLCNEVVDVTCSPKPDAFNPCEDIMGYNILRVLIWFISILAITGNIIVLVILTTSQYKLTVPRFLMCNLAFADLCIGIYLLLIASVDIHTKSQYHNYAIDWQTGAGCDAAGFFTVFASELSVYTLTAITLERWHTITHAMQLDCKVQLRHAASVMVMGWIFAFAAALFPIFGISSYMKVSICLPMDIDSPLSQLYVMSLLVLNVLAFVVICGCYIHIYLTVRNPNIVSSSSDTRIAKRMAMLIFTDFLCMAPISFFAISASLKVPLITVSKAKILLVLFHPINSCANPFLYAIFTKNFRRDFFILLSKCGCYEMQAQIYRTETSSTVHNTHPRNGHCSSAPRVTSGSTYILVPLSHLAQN
Nature of the assay: Antagonist activity at human FSHR receptor expressed in CHO-K1 cells assessed as inhibition of FSH-induced luciferase activity at 10 uM by CRE-driven luciferase reporter gene assay relative to control.

The target in assay [3] is T1, Lutropin-choriogonadotropic hormone receptor. Nature of the assay: Agonist activity at human LH receptor expressed in CHO-K1 cells assessed as stimulation of luciferase activity by CRE-driven luciferase reporter gene assay. In kind it is functional, cell-based. Summed up: (§1)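 EC50 or IC50 values were fitted from concentration–effect curves. Data come from two independent experiments, each run in duplicate, with SD generally below 0.3.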

For assay [4], the target named is T3, Follicle-stimulating hormone receptor (Homo sapiens, UniProt P23945).
T3 sequence (P23945 whole entry): T2 sequence (whole entry)
Nature of the assay: Agonist activity at human FSHR receptor expressed in CHO-K1 cells assessed as stimulation of luciferase activity by CRE-driven luciferase reporter gene assay. In kind it is functional, cell-based. The method, boiled down:
as §1

Assay [5] addresses T2, Follicle-stimulating hormone receptor (Homo sapiens). Nature of the assay: Agonist activity at human FSHR receptor expressed in CHO-K1 cells assessed as stimulation of luciferase activity at 10 uM by CRE-driven luciferase reporter gene assay relative to control. In kind it is functional, cell-based.
For assay [6], the target named is T3, Follicle-stimulating hormone receptor. The assay can be described thus: Antagonist activity at human FSHR receptor expressed in CHO-K1 cells assessed as inhibition of FSH-induced luciferase activity by CRE-driven luciferase reporter gene assay relative to control.
In assay [7] the target is T2, Follicle-stimulating hormone receptor (Homo sapiens). The assay can be described thus: Agonist activity at human FSHR receptor expressed in CHO-K1 cells assessed as stimulation of luciferase activity by CRE-driven luciferase reporter gene assay relative to control. In kind it is functional, cell-based.

T1 sequence (P22888 whole entry): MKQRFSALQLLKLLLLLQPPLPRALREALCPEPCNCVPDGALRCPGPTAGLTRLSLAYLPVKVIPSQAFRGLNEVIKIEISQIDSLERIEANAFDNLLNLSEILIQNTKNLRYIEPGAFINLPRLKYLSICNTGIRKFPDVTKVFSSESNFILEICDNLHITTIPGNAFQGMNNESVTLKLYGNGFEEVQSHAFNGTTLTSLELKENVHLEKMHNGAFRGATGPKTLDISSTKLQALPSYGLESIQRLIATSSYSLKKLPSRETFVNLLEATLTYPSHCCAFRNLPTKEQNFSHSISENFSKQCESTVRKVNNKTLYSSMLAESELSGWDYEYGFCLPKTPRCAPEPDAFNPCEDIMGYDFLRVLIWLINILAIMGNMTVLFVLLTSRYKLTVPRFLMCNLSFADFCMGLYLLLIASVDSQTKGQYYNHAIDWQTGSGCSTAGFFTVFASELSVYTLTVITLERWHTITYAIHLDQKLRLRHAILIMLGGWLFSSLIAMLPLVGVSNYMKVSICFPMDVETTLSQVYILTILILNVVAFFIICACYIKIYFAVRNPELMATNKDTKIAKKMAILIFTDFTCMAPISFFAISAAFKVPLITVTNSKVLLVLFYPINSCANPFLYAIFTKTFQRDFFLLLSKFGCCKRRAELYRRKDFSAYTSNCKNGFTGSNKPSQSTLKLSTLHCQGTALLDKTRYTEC

In general, EC50 refers to the midpoint of the concentration-response curve. As to `CSc1nc(-c2cccc(NCC(=O)NCc3cn(CCn4cc(COc5ccc([C@@]6(C)CC(C)(C)N(C(C)=O)c7ccc(NC(=O)c8ccc(-c9ccccc9)cc8)cc76)cc5)nn4)nn3)c2)c2c(N)c(C(=O)NC(C)(C)C)sc2n1`, the inhibition result in assay [1] was “inactive”. For the same compound, in assay [2], the Imax stood at 65%. Moreover, the EC50 is 10 nM in assay [3] (read-out: EC50) and “Not Active” in assay [4] (cho-k1).

A word on the Emax: it is the greatest response seen or fitted, relative to the assay's reference. What is called IC50 is the concentration that inhibits the measured activity by half. Take `CSc1nc(-c2cccc(NCC(=O)NCc3cn(CCOCCOCCOCCOCCn4cc(COc5ccc([C@]6(C)CC(C)(C)N(C(C)=O)c7ccc(NC(=O)c8ccc(-c9ccccc9)cc8)cc76)cc5)nn4)nn3)c2)c2c(N)c(C(=O)NC(C)(C)C)sc2n1`: the Emax in assay [5] turned out to be 39%. For the same compound, the inhibition result in assay [1] was “inactive”. In assay [6] (cho-k1), the IC50 entry is “Not Active”. Further, the EC50 in assay [3] (read-out: EC50) was 39 nM.

As for `CSc1nc(-c2cccc(NCC(=O)NCc3cn(CCOCCOCCOCCn4cc(COc5ccc([C@]6(C)CC(C)(C)N(C(C)=O)c7ccc(NC(=O)c8ccc(-c9ccccc9)cc8)cc76)cc5)nn4)nn3)c2)c2c(N)c(C(=O)NC(C)(C)C)sc2n1`, the Emax in assay [5] was determined as 31%. In addition, the inhibition entry in assay [1] was “inactive”. The IC50 entry in assay [6] (cho-k1) is on record as “Not Active”. Besides, the EC50 in assay [3] (read-out: EC50) was found to be 57 nM.

Turning to `CSc1nc(-c2cccc(NCC(=O)NCc3cn(CCOCCOCCOCCOCCn4cc(COc5ccc([C@@]6(C)CC(C)(C)N(C(C)=O)c7ccc(NC(=O)c8ccc(-c9ccccc9)cc8)cc76)cc5)nn4)nn3)c2)c2c(N)c(C(=O)NC(C)(C)C)sc2n1`, the inhibition result in assay [1] was “inactive”. In addition, in assay [2], the Imax was 72%. For the same compound, the IC50 in assay [6] (read-out: IC50) is 1020 nM. For the same compound, the EC50 in assay [3] (read-out: EC50) was 55 nM; in assay [4] (cho-k1) it was “Not Active”.

For the compound `CSc1nc(-c2cccc(NCC(=O)NCc3cn(CCOCCOCCOCCn4cc(COc5ccc([C@@]6(C)CC(C)(C)N(C(C)=O)c7ccc(NC(=O)c8ccc(-c9ccccc9)cc8)cc76)cc5)nn4)nn3)c2)c2c(N)c(C(=O)NC(C)(C)C)sc2n1`, the inhibition result in assay [1] is “inactive”. In assay [2], the Imax was 65%. In addition, the concentration for half-maximal inhibition (IC50) in assay [6] (read-out: IC50) amounted to 1660 nM. Moreover, the concentration giving a half-maximal response (EC50) in assay [3] (read-out: EC50) was 61 nM; in assay [4] (cho-k1), “Not Active”.

Take `CSc1nc(-c2cccc(NCC(=O)NCc3cn(CCOCCn4cc(COc5ccc([C@@]6(C)CC(C)(C)N(C(C)=O)c7ccc(NC(=O)c8ccc(-c9ccccc9)cc8)cc76)cc5)nn4)nn3)c2)c2c(N)c(C(=O)NC(C)(C)C)sc2n1`: in assay [1], the inhibition entry was “inactive”. Moreover, the Imax in assay [2] was found to be 75%. Besides, the EC50 in assay [3] (read-out: EC50) was 27 nM; in assay [4] (cho-k1), “Not Active”.

For the compound `CSc1nc(-c2cccc(NCC(=O)NCc3cn(CCOCCn4cc(COc5ccc([C@]6(C)CC(C)(C)N(C(C)=O)c7ccc(NC(=O)c8ccc(-c9ccccc9)cc8)cc76)cc5)nn4)nn3)c2)c2c(N)c(C(=O)NC(C)(C)C)sc2n1`, the maximal response (Emax) in assay [5] came out at 44%. Further, the inhibition entry in assay [1] is “inactive”. Besides, the IC50 result in assay [6] (cho-k1) is listed as “Not Active”. Also, the EC50 in assay [3] (read-out: EC50) was 80 nM.

As for `C#CCNC(=O)CNc1cccc(-c2nc(SC)nc3sc(C(=O)NC(C)(C)C)c(N)c23)c1`, the inhibition result in assay [1] is “inactive”. Besides, in assay [7], the Emax came to 78%. Moreover, the IC50 result in assay [6] (cho-k1) was “Not Active”. For the same compound, the results for the concentration for a half-maximal effect (EC50) in assay [3] (read-out: EC50) and in assay [4] (read-out: EC50) were 1 nM and 126 nM, respectively.

As for `CSc1nc(-c2cccc(NCC(=O)NCc3cn(CCn4cc(COc5ccc([C@]6(C)CC(C)(C)N(C(C)=O)c7ccc(NC(=O)c8ccc(-c9ccccc9)cc8)cc76)cc5)nn4)nn3)c2)c2c(N)c(C(=O)NC(C)(C)C)sc2n1`, in assay [5], the Emax was 43%. Also, the inhibition entry in assay [1] was “inactive”. Further, the IC50 entry in assay [6] (cho-k1) is “Not Active”. For the same compound, the concentration for a half-maximal effect (EC50) in assay [3] (read-out: EC50) came out at 24 nM.

Turning to `C#CCOc1ccc([C@@]2(C)CC(C)(C)N(C(C)=O)c3ccc(NC(=O)c4ccc(-c5ccccc5)cc4)cc32)cc1`, in assay [1], the inhibition result is “inactive”. For the same compound, in assay [6] (read-out: IC50), the IC50 came out at 39 nM. The EC50 entry in assay [3] (cho-k1) and in assay [4] (cho-k1) was “Not Active” in each case.

For `CSc1nc(-c2cccc(NCC(=O)NCc3cn(CCOCCOCCN=[N+]=[N-])nn3)c2)c2c(N)c(C(=O)NC(C)(C)C)sc2n1`, the inhibition entry in assay [1] is “inactive”. For the same compound, in assay [7], the Emax was 81%. Further, the half-maximal inhibitory concentration (IC50) result in assay [6] (cho-k1) was “Not Active”. Further, the EC50 in assay [3] (read-out: EC50) turned out to be 5 nM; in assay [4] (read-out: EC50), 397 nM.

Turning to `CSc1nc(-c2cccc(NCC(=O)NCc3cn(CCOCCOCCn4cc(COc5ccc([C@@]6(C)CC(C)(C)N(C(C)=O)c7ccc(NC(=O)c8ccc(-c9ccccc9)cc8)cc76)cc5)nn4)nn3)c2)c2c(N)c(C(=O)NC(C)(C)C)sc2n1`, the inhibition result in assay [1] was “inactive”. Moreover, in assay [2], the Imax is 73%. For the same compound, the IC50 in assay [6] (read-out: IC50) stood at 920 nM. The EC50 is 43 nM in assay [3] (read-out: EC50) and “Not Active” in assay [4] (cho-k1).

`CSc1nc(-c2cccc(NCC(=O)NCc3cn(CCOCCOCCn4cc(COc5ccc([C@]6(C)CC(C)(C)N(C(C)=O)c7ccc(NC(=O)c8ccc(-c9ccccc9)cc8)cc76)cc5)nn4)nn3)c2)c2c(N)c(C(=O)NC(C)(C)C)sc2n1`: the Emax in assay [5] is 18%. For the same compound, in assay [1], the inhibition entry is “inactive”. In assay [6] (cho-k1), the IC50 entry is recorded as “Not Active”. The EC50 in assay [3] (read-out: EC50) is 75 nM.

With `CC(=O)N1c2ccc(NC(=O)c3ccc(-c4ccccc4)cc3)cc2[C@@](C)(c2ccc(OCc3cn(CCOCCOCCN=[N+]=[N-])nn3)cc2)CC1(C)C`, the inhibition result in assay [1] was “inactive”. Moreover, the IC50 in assay [6] (read-out: IC50) was 324 nM. In addition, the EC50 entry in assay [3] (cho-k1) and in assay [4] (cho-k1) was “Not Active” in each case.
